Numbered stars: 1 amine (or outer) side, 2 acyl side, 3 side chain; on linkers, the order of the positions; unused ones are H or OH. Square brackets hold non-standard residues; d marks the D form. Peptide text beside a SMILES is read from it. * marks the point of attachment. ξ: configuration not given here. Pyrrolidin1yl(2S-Ac) = CC(=O)[C@@H]1CCCN1*; ξF = NC(Cc1ccccc1)C(=O)O; X1 = CO[C@H](CC(C)C)N*; Boc = CC(C)(C)OC(=O)*; CO = O=C([*:1])[*:2]; OtBu = CC(C)(C)O*
tested on: not listed separately; experiment: Michaelis constant was determined; format: ADME

| Km [mM] | SMILES |
| --- | --- |
| 4 | CC(C)C[C@H](NC(=O)[C@H](CCC(=O)O)NC(=O)[C@@H](CCC(=O)O)NC(=O)[C@H](CC(C)C)NC(=O)[C@@H](N)Cc1ccccc1)C(=O)O |

biological target: T1, Vitamin K-dependent gamma-carboxylase (Rattus norvegicus) (UniProt O88496); experiment: Relative activity for […] rat liver vitamin K dependent carboxylase mediated carboxylation of pentapeptide at 1 mM.; format: functional, tissue-based
T1 sequence (whole entry): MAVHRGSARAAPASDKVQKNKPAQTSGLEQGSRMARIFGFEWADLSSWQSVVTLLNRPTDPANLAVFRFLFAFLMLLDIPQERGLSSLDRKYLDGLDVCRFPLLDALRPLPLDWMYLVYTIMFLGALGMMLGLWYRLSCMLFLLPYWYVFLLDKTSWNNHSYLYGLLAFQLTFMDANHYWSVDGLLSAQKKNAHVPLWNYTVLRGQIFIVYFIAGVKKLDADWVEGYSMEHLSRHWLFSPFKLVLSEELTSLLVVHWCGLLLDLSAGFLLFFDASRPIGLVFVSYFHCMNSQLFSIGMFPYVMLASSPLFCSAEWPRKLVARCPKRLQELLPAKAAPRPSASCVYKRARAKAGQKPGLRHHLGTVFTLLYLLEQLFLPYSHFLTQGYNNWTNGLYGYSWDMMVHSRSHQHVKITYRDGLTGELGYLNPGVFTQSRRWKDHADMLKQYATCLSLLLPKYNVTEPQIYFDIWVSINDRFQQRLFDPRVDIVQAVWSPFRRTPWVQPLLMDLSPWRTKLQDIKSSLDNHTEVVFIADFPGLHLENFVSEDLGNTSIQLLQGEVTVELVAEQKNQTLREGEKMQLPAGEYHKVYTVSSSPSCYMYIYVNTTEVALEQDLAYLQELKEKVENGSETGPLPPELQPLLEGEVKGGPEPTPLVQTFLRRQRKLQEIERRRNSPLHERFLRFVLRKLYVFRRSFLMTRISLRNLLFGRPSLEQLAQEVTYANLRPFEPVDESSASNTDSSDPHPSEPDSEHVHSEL
Summary of the method: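 Carboxylase source was Triton-solubilized liver microsomes from vitamin K-deficient rats, pellets KCl-washed. Peptide at 1 mM was incubated with NaH¹⁴CO₃ and vitamin K-H₂ (in ethanol) at 17 °C for 10–20 min. Read-out was ¹⁴CO₂ in TCA-soluble material, with the ethanol-only background subtracted. Activity is given as % of the 1 mM reference pentapeptide on the same preparation; duplicate incubations.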

| Relative activity [%] | SMILES |
| --- | --- |
| 6 | COC(=O)NC(=O)[C@H](CC(C)C)NC(=O)[C@H](CCC(=O)O)NC(=O)C(CCSC)NC(=O)CC(C)C (stereo partly drawn) |
| < 1 | COC(=O)[C@H](CC(C)C)NC(=O)[C@@H](CCC(=O)O)NC(=O)[C@H](CCC(=O)O)NC(=O)[C@H](CC(C)C)NC(=O)[C@H](Cc1ccccc1)NC(=O)OC(C)(C)C |
| 6 | CC(C)C[C@H](NC(=O)[C@H](CO)NC(=O)[C@H](CCC(=O)O)NC(=O)[C@H](CC(C)C)NC(=O)[C@H](C)NC(=O)[C@H](CCC(=O)O)NC(=O)[C@@H](N)Cc1ccccc1)C(=O)O (H-FEALESL-OH) |
| 24 | CO[C@H](CC(C)C)NC(=O)[C@H](CCC(=O)O)NC(=O)[C@H](CCC(=O)O)NC(=O)[C@H](CC(C)C)NC(=O)C(Cc1ccccc1)NC(=O)OC(C)(C)C (stereo partly drawn) (Boc-[ξF]LEE-X1) |
| 25 | COC(=O)[C@H](CC(C)C)NC(=O)[C@H](CCC(=O)O)NC(=O)[C@H](CCC(=O)O)NC(=O)CNC(=O)[C@H](Cc1ccccc1)NC(=O)OC(C)(C)C (HELM PEPTIDE1{[CC(C)(C)OC(=O)[*:2]].F.G.E.E.L.[CO[*:1]]}$$$$V2.0) |
| 11 | COC(=O)NC(=O)[C@H](CC(C)C)NC(=O)[C@H](CCC(=O)O)NC(=O)C(CC(=O)O)NC(=O)OC(C)(C)C (stereo partly drawn) |
| 5 | CC(C)(C)OC(=O)N[C@H](CCC(=O)O)C(=O)OCc1ccccc1 |
| < 1 | COC(=O)NC(=O)[C@H](CC(C)C)NC(=O)[C@H](CCC(=O)O)NC(=O)C(CCC(=O)O)NC(=O)OC(C)(C)C (stereo partly drawn) |
| 77 | COC(=O)[C@@H](CC(C)C)NC(=O)[C@H](CCC(=O)O)NC(=O)[C@H](CCC(=O)O)NC(=O)[C@H](CC(C)C)NC(=O)OC(C)(C)C |
| < 1 | CC(C)(C)OC(=O)N[C@H](CCC(=O)O)C(=O)NCc1ccccc1 |
| < 1 | COC(=O)NC(=O)[C@H](CC(C)C)NC(=O)[C@H](CCCC(=O)O)NC(=O)C(CCCC(=O)O)NC(=O)OC(C)(C)C (stereo partly drawn) |
| 19 | COC(=O)[C@H](CC(C)C)NC(=O)[C@H](CCC(=O)O)NC(=O)[C@H](CCC(=O)O)NC(=O)[C@H](C)NC(=O)OC(C)(C)C (HELM PEPTIDE1{[CC(C)(C)OC(=O)[*:2]].A.E.E.L.[CO[*:1]]}$$$$V2.0) |
| 72 | CC(C)C[C@H](NC(=O)[C@H](CCC(=O)O)NC(=O)[C@H](CCC(=O)O)NC(=O)[C@H](C)NC(=O)[C@@H](N)Cc1ccccc1)C(=O)O (H-FAEEL-OH) |
| < 1 | COC(=O)[C@H](CC(C)C)NC(=O)[C@@H](CCC(=O)O)NC(=O)[C@H](CCC(=O)O)NC(=O)OC(C)(C)C |
| 55 | COC(=O)[C@H](CC(C)C)NC(=O)[C@H](CCC(=O)O)NC(=O)[C@H](CCC(=O)O)NC(=O)[C@@H](CC(C)C)NC(=O)OC(C)(C)C |
| 6 | COC(=O)[C@H](CC(C)C)NC(=O)[C@H](CCC(=O)O)NC(=O)[C@H](CCC(=O)O)NC(=O)CNC(=O)OC(C)(C)C (HELM PEPTIDE1{[CC(C)(C)OC(=O)[*:2]].G.E.E.L.[CO[*:1]]}$$$$V2.0) |
| 149 | CCC(=O)N[C@@H](Cc1ccccc1)C(=O)N[C@@H](CC(C)C)C(=O)N[C@@H](CCC(=O)O)C(=O)N[C@@H](CCC(=O)O)C(=O)N[C@@H](CC(C)C)C(=O)O (HELM PEPTIDE1{[CCC(=O)[*:2]].F.L.E.E.L}$$$$V2.0) |
| < 1 | COC(=O)[C@H](CC(C)C)NC(=O)[C@H](CCC(=O)O)NC(=O)[C@@H](CCC(=O)O)NC(=O)[C@H](CC(C)C)NC(=O)[C@H](Cc1ccccc1)NC(=O)OC(C)(C)C |
| 4 | CC(C)C[C@H](NC(=O)[C@H](CCC(=O)O)NC(=O)[C@H](CCC(=O)O)NC(=O)CNC(=O)[C@@H](N)Cc1ccccc1)C(=O)O (H-FGEEL-OH) |

| Relative activity [%] | SMILES |
| --- | --- |
| < 1 | CC(C)C[C@H](NC(=O)[C@H](CCC(=O)O)NC(=O)[C@H](CC(C)C)NC(=O)[C@H](CCC(=O)O)NC(=O)[C@H](Cc1ccccc1)NC(=O)O)C(=O)O (HELM PEPTIDE1{[O=C(O)[*:2]].F.E.L.E.L}$$$$V2.0) |
| 19 | COC(=O)[C@H](CCC(=O)O)NC(=O)[C@H](C)NC(=O)[C@H](CCC(=O)O)NC(=O)[C@H](CC(C)C)NC(=O)N1CCC[C@H]1C(=O)OC(C)(C)C ({OtBu-Pro-CO}-LEAE-OMe) |
| 100 | CC(C)C[C@H](NC(=O)[C@H](CCC(=O)O)NC(=O)[C@@H](CCC(=O)O)NC(=O)[C@H](CC(C)C)NC(=O)[C@@H](N)Cc1ccccc1)C(=O)O |
| < 1 | COC(=O)NC(=O)[C@H](CC(C)C)NC(=O)[C@H](CC(=O)O)NC(=O)C(CC(=O)O)NC(=O)OC(C)(C)C (stereo partly drawn) |
| < 1 | COC(=O)[C@H](CC(C)C)NC(=O)[C@H](CCC(=O)O)NC(=O)[C@@H](CCC(=O)O)NC(=O)OC(C)(C)C |
| 27 | CC(C)C[C@H](NC(=O)[C@H](CCC(=O)O)NC(=O)[C@H](CCC(=O)O)NC(=O)[C@H](CC(C)C)NC(=O)[C@H](Cc1ccccc1)NC(=O)c1ccccc1)C(=O)O (HELM PEPTIDE1{[O=C(c1ccccc1)[*:2]].F.L.E.E.L}$$$$V2.0) |
| 19 | COC(=O)[C@@H](CC(C)C)NC(=O)[C@H](CCC(=O)O)NC(=O)[C@H](CCC(=O)O)NC(=O)OC(C)(C)C |
| 4 | COC(=O)NC(=O)[C@H](CCC(=O)O)NC(=O)[C@H](C)NC(=O)[C@H](CCC(=O)O)NC(=O)OC(C)(C)C |
| 11 | COC(=O)NC(=O)[C@H](CC(C)C)NC(=O)[C@H](CC(=O)O)NC(=O)C(CCC(=O)O)NC(=O)OC(C)(C)C (stereo partly drawn) |
| 8 | CC(C)C[C@H](NC(=O)[C@H](CCC(=O)O)NC(=O)[C@H](CCC(=O)O)NC(=O)[C@@H](N)CC(C)C)C(=O)O (H-LEEL-OH) |
| < 1 | COC(=O)[C@H](CC(C)C)NC(=O)[C@@H](CCC(=O)O)NC(=O)[C@@H](CCC(=O)O)NC(=O)OC(C)(C)C |
| 77 | CO[C@H](CC(C)C)NC(=O)[C@H](CCC(=O)O)NC(=O)[C@H](CCC(=O)O)NC(=O)[C@H](CC(C)C)NC(=O)OC(C)(C)C |
| 46 | COC(=O)[C@H](CCC(=O)O)NC(=O)[C@H](C)NC(=O)[C@H](CCC(=O)O)NC(=O)[C@H](CC(C)C)NC(=O)OC(C)(C)C (HELM PEPTIDE1{[CC(C)(C)OC(=O)[*:2]].L.E.A.E.[CO[*:1]]}$$$$V2.0) |
| < 1 | CO[C@@H](CC(C)C)NC(=O)[C@@H](CCC(=O)O)NC(=O)OC(C)(C)C |
| 25 | COC(=O)[C@H](CCC(=O)O)NC(=O)[C@H](C)NC(=O)[C@H](CCC(=O)O)NC(=O)[C@H](CC(C)C)NC(=O)N1CCC[C@H]1C(C)=O ({Pyrrolidin1yl(2S-Ac)-CO}-LEAE-OMe) |
| 19 | COC(=O)[C@@H](CC(C)C)NC(=O)[C@H](CCC(=O)O)NC(=O)[C@H](CCC(=O)O)NC(=O)[C@@H](CC(C)C)NC(=O)OC(C)(C)C |
| < 1 | COC(=O)[C@H](CC(C)C)NC(=O)[C@@H](CCC(=O)O)NC(=O)[C@@H](CCC(=O)O)NC(=O)[C@H](CC(C)C)NC(=O)[C@H](Cc1ccccc1)NC(=O)OC(C)(C)C |
| 107 | COC(=O)[C@H](CC(C)C)NC(=O)[C@H](CCC(=O)O)NC(=O)[C@H](CCC(=O)O)NC(=O)OC(C)(C)C |

From ChEMBL document CHEMBL1121850, “Synthesis of peptide analogues of prothrombin precursor sequence 5-9. Substrate specificity of vitamin K dependent carboxylase” (J Med Chem, 1981)
